# Assay outcomes deposited in PubChem BioAssay by The Scripps Research Institute Molecular Screening Center.
# STAT3 activator – activators of IL-6 induced STAT3 signaling; activation (% of control), % at 5.6 µM; AID 871; U3A cells, IL-6 STAT3-luciferase reporter, luminescence; 100% = signal with IL-6 EC80 alone; 190,000 compounds, 0.91% hits;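 active means activation above the screen-wide mean of compound activation plus 3 SD, cut at about 130% in these data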
#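 System – human U3A cells carrying STAT3-luciferase construct · Probe or stimulus – Interleukin-6, 33 ng/mL · Schedule – compound 1 h, then IL-6 6 h at 37 °C · Signal – luminescence from STAT3-driven luciferase reporter · Evaluation – percent of IL-6-only median luminescence · Benchmarks – IL-6-only high control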
# HSP90 refold inh – HSP90 refolding inhibition in rabbit reticulocyte lysate. luciferase refolding luminescence, 3 h. inhibition, % at 5.6 µM. 290,000 compounds, 0.91% hits;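 active means inhibition above the screen-wide mean plus 3 SD, computed separately per campaign, cut at about 16% in these data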;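 further: inhibitors lower the luminescence because luciferase stays unfolded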
# STAT3 inh – reduces IL-6 driven STAT3 reporter signal; U3A cells, IL-6 STAT3-luciferase reporter, luminescence; host cell line lacks STAT1; inhibition, % at 5.5 µM; 190,000 compounds, 0.89% hits; AID 862;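 active means inhibition above the mean inhibition across all screened compounds plus 3 SD, cut at about 44% in these data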
# STAT1 blocker – reduces IFN-gamma driven STAT1 reporter signal | NIH 3T3 STAT1-luciferase reporter, luminescence | inhibition, % at 5.5 µM | 200,000 compounds, 0.35% hits;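 active means inhibition above a set limit, the mean inhibition across all tested compounds plus 3 SD, cut at about 34% in these data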
# HSP90 confirm – HSP90 inhibition, confirmation assay | AID 1846 | 2,300 compounds, 64% hits | shares compounds with HSP90 refold inh | inhibition, % at 5.9 µM | rabbit reticulocyte lysate, luciferase refolding luminescence, 3 h; in the data active means inhibition above about 18%
# luciferase ctr – blocks native firefly luciferase in HSP90 counter-screen; shares compounds with HSP90 refold inh; purified native firefly luciferase, luminescence; inhibition, % at 5.9 µM; 2,300 compounds, 48% hits; AID 1847;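 active means inhibition above the mean inhibition of all tested sample wells plus 3 SD, cut at about 10% in these data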
# Target sequence (P08659 whole entry, looked up): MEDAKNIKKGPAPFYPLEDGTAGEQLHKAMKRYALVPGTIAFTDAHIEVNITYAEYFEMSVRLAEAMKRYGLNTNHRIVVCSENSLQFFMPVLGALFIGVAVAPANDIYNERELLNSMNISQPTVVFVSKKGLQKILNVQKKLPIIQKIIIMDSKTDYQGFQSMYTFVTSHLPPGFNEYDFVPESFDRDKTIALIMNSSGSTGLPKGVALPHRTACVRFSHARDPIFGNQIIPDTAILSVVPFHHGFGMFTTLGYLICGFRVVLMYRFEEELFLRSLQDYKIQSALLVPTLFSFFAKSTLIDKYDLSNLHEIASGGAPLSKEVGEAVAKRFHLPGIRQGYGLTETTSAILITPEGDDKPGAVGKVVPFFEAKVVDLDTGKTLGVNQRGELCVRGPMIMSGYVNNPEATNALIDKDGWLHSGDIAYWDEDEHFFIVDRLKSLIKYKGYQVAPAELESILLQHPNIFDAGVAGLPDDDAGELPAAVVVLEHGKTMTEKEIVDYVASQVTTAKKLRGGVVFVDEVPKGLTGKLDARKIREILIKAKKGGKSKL
# Numbers stand for hits; - = inactive; . = no result shown. The list is not random: actives were taken first. Their share in the collection is about 2%.
SMILES,STAT3 activator,HSP90 refold inh,STAT3 inh,STAT1 blocker,HSP90 confirm,luciferase ctr
CCN1/C(=C\C(=S)Nc2ccccc2)Sc2ccccc21,-,-,-,-,.,.
COc1ccc(NC(=O)N2CCCC(c3nc(-c4ccc(OC)cc4)no3)C2)cc1 (configuration not stated),-,21,-,-,-,-
COc1cccc(C(=O)Nc2ccc(-c3nc4ccccc4o3)c(O)c2)c1,-,-,-,-,.,.
CC1=NCCN1S(=O)(=O)c1ccccc1[N+](=O)[O-],-,-,-,-,.,.
CCOc1ccccc1Nc1nc(-c2sc(NC(=O)c3ccccc3)nc2C)cs1,-,46,-,-,25,-
CC1CCN(c2ccc(/C=N\Nc3nncn3N)cc2[N+](=O)[O-])CC1,-,60,-,-,-,-
C=CCNc1nc(-c2ccc3c(c2)OCCO3)cs1,.,19,.,.,33,32
Cc1cc(NS(=O)(=O)c2ccc(Nc3nc(-c4sc(NC(=O)c5ccccc5)nc4C)cs3)cc2)no1,-,33,-,-,-,-
CC(=O)N1/C(=C/c2ccc(N(C)C)cc2)C(=O)c2ccccc21,-,18,-,-,-,-
NNC(=S)NC1CC2CC1C1C=CCC21 (configuration not stated),.,25,.,.,-,-
O=C(OCc1csc(Nc2ccccc2)n1)c1ccc(Cl)cc1,-,-,-,-,.,.
CCc1ccc(C(=O)Nc2nc3ccccc3[nH]2)cc1,.,80,.,.,90,85
COc1ccc2cc(-c3ccccc3)ncc2c1,.,20,.,.,24,10
COc1cccc(Nc2nc(-c3sc(N)nc3C)cs2)c1,-,17,-,-,-,-
Cc1cc(/C=C(\C#N)C(=O)N2CCOCC2)c(C)n1C1CCCC1,.,37,.,.,52,48
CCCCOCCCNS(=O)(=O)c1ccccc1,-,-,-,-,.,.
COc1cccc(OCc2cc(/C=N/Nc3ccc(C(=O)O)cc3)ccc2OC)c1,.,55,.,.,66,56
O=C(NC1CCCCC1)c1cc(-c2cccs2)on1,.,-,.,.,.,.
O=C1C=C(Nc2ccccc2)C(=O)c2ccccc21,-,-,-,-,.,.
CCC(=O)N1CCc2cc(S(=O)(=O)N(CC)c3cccc(C)c3)ccc21,-,62,-,-,-,-
Cc1nc(N)sc1-c1csc(Nc2ccc(S(N)(=O)=O)cc2)n1,.,60,.,.,-,-
O=S(=O)(NCc1cccnc1)c1ccc(Cl)c2ccccc12,.,-,.,.,.,.
CCc1ccc2oc(-c3ccc(NC(C)=O)cc3)nc2c1,.,-,.,.,.,.
COc1ccc(OC)c(CCNC(=O)C(C)n2nc(C)c3c(C)n(-c4ccc(C)cc4)nc3c2=O)c1 (configuration not stated),.,-,.,.,.,.
N/C(=N\OC(=O)/C=C/c1ccccc1Cl)c1ccncc1,-,31,-,-,-,-
SMILES,STAT3 activator,HSP90 refold inh,STAT3 inh,STAT1 blocker,HSP90 confirm,luciferase ctr
Oc1cccc(C=Nc2cccc3ccccc23)c1O,.,23,.,.,-,-
CN1C(=O)S/C(=C/c2ccc(OCc3cccc(C(=O)O)c3)cc2)C1=O,.,46,.,.,50,-
CCOc1cc(/C=N\Nc2ncc(F)c(N3CCOCC3)n2)ccc1Oc1nc(Cl)ncc1F,.,-,.,.,.,.
CC(=O)COC(=O)c1ccc2noc(-c3ccccc3)c2c1,.,20,.,.,-,-
NC(=O)CSc1nc2ccccc2c(=O)n1Cc1ccco1,-,-,-,-,.,.
COc1ccccc1OCC(=O)NCC(c1cccs1)N1CCOCC1 (configuration not stated),.,-,.,.,.,.
CC(=O)/C(=C/c1ccccc1)C(=O)Nc1ccccc1C,-,-,-,-,.,.
O=C(Nc1nc2ccccc2[nH]1)c1ccc(OC(F)F)cc1,.,37,.,.,58,53
FC(F)c1nnc2c(Cl)cc(C(F)(F)F)cn12,-,-,-,-,.,.
CC(C)(C)CC(=O)O/N=C(\N)c1ccccn1,-,21,-,-,35,22
Cc1nc2c(-c3ccc(F)cc3)c(C)nn2c(C)c1CCC(=O)NCCN1CCOCC1,-,40,-,-,-,-
Cn1ccnc1SCc1cn2cc(Br)ccc2n1,-,18,-,-,40,34
COc1ccc(-c2noc(C3CCCN(C(=O)Nc4ccccc4)C3)n2)cc1 (configuration not stated),-,19,-,-,-,-
CC1(C)CC(=O)C2=C(C1)N(c1ccc(Cl)cc1)C(=O)C2(O)C(F)(F)F (configuration not stated),-,-,-,-,.,.
CC(C)c1ccccc1OCC(=O)NCC(c1cccs1)N1CCOCC1 (configuration not stated),-,24,-,-,-,-
COCCn1nnnc1C(c1cc2cc(C)ccc2[nH]c1=O)N1CCCCCC1 (configuration not stated),-,-,-,-,.,.
Cc1ccc(-c2noc(CCC(=O)NCc3ccco3)n2)cc1,-,24,-,-,-,-
N=c1sccn1CC(=O)Nc1ccc([N+](=O)[O-])cc1Cl,.,21,.,.,-,-
COc1cc(N)c(C(=O)c2nccc3cc(OC)c(OC)cc23)cc1OC,.,-,.,.,.,.
COc1ccc(-c2noc(C3CCCN(C(=O)Nc4ccccc4F)C3)n2)cc1 (configuration not stated),-,27,-,-,-,-
COc1cc(-c2nnc(COC(=O)CSc3cc(C)c4ccccc4n3)o2)cc(OC)c1OC,-,-,-,-,.,.
O=C(Nc1cccc(C(F)(F)F)c1)N(Cc1ccc(Cl)cc1)CC(O)C(F)(F)F (configuration not stated),-,-,-,-,.,.
COc1ccc2[nH]c(-c3ccc(C)cc3)cc(=O)c2c1,-,25,-,-,56,33
CN1CCN(S(=O)(=O)c2ccc(N3CCc4ccccc4C3)nc2)CC1,-,-,-,-,.,.
CCOC(=O)c1c(-c2ccccc2)c2cc(OC)ccc2n1CCCN(C)C,.,-,.,.,.,.
SMILES,STAT3 activator,HSP90 refold inh,STAT3 inh,STAT1 blocker,HSP90 confirm,luciferase ctr
O=C(O)c1ccc2noc(-c3ccccc3)c2c1,-,41,-,-,-,-
O=C(Nc1ccc2c(c1)C(=O)NC2=O)c1cccc(C(F)(F)F)c1,.,-,.,.,.,.
N#Cc1c(/N=C/c2ccc(Br)s2)sc2c1CCC2,-,-,-,-,.,.
CC(C)Oc1ccc(C(=O)Nc2nc3ccccc3[nH]2)cc1,.,83,.,.,90,85
COc1ccc(Cl)cc1C(=O)Nc1nc2ccccc2[nH]1,.,71,.,.,87,77
CCn1c(CC(=O)Nc2ccc(OC)cc2)nnc1SCC(=O)N1CCOCC1,.,-,.,.,.,.
COC(=O)c1ccccc1S(=O)(=O)N1CCC(NC(=O)C(Cc2cccc(OC)c2OC)NC(C)=O)CC1 (configuration not stated),.,-,.,.,.,.
Cc1ccc2nc(NC(=O)CCCC(=O)O)sc2c1,-,17,80,51,24,-
Cc1ccc(C)c(NC(=O)CSc2nnc(-c3cc(C)[nH]n3)n2N)c1,.,-,.,.,.,.
CCOc1ccc(NC(=O)c2ccc3c(=O)n(-c4ccc(OC)cc4OC)c(=S)[nH]c3c2)cc1,.,69,.,.,-,-
Nc1cc(=O)[nH]c(SCc2ccc(Cl)cc2Cl)n1,.,-,.,.,.,.
Nc1ccc(-c2nc3cc([N+](=O)[O-])ccc3o2)cc1,.,-,.,.,.,.
Cc1ccsc1C(=O)Nc1nc2ccccc2[nH]1,.,22,.,.,38,29
O=C(Nc1ccc(O)c(-c2nc3ccccc3o2)c1)C1(c2ccc(Br)cc2)CCCC1,-,-,-,-,.,.
CC(=O)Oc1ccc(Nc2ccccc2)cc1,-,31,-,-,56,-
